Active and inactive are the calls of the source. No cut-off for these calls is given here.
How the values were obtained:
DU-145 [1] = assay: Antiproliferative activity against human DU145 cells under hypoxia condition assessed as growth inhibition at 10 to 100 uM after 24 hrs by MTT assay; format: functional, cell-based
Summary of the method: (§1)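 DU145 human prostate cancer cells kept in RPMI 1640 with 10% heat-inactivated FBS and kanamycin (50 µg/ml), 5% CO2, 37 °C. Seeded at 1 × 10⁴ cells/well. Held 4 h normoxic, then 12 h under 1% O2/5% CO2/94% N2 to induce hypoxia genes. Compound then added and plates kept a further 24 h hypoxic. Read-out by MTT, with inhibition as percent of parallel negative controls.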

DU-145 [2] = assay: Antiproliferative activity against human DU145 cells under normoxia condition assessed as growth inhibition at 10 to 100 uM after 24 hrs by MTT assay; format: functional, cell-based
Summary of the method: (§2)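 DU145 cells were grown in RPMI 1640 with heat-inactivated 10% FBS and kanamycin (50 µg/ml) under humidified 5% CO2 at 37 °C and seeded at 1 × 10⁴ cells/well. Growth under normoxic conditions was measured by colorimetric MTT assay. Inhibition was taken relative to parallel negative controls.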

CCRF S-180 [3] = assay: Antitumor activity against mouse S180 cells allografted in ddY mouse assessed as tumor growth at 5 mg/kg, po administered once every 2 days for 2 weeks relative to control; settings: CCRF S-180, po
CCRF S-180 [4] = assay: Antitumor activity against mouse S180 cells allografted in ddY mouse assessed as tumor growth at 10 mg/kg, po administered once every 2 days for 2 weeks relative to control; settings: CCRF S-180, po
DU-145 [5] = assay: Antiproliferative activity against normoxia-induced human DU145 cells assessed as growth inhibition after 24 hrs by MTT assay; format: functional, cell-based; summary of the method: as §2
Mus musculus [6] = assay: Toxicity in mouse S180 cells allografted in ddY mouse assessed as weight loss at 5 to 25 mg/kg, po administered once every 2 days for 2 weeks relative to control; format: organism-based, CCRF S-180; set-up: dose 5-25 mg/kg, route oral; settings: in vivo
Summary of the method: (§3)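 Female ddY mice, 6 weeks old, received S180 sarcoma cells (1 × 10⁶ cells/body) subcutaneously in the right ventral flank. Dosing began one week after implantation: oral suspension in 1% CMC-Na, every other day for 2 weeks (7 doses). Tumors were excised and weighed to give the inhibition ratio against control. Four mice per group. Weight loss and diarrhea were watched throughout.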

DU-145 [7] = assay: Antiproliferative activity against human DU145 cells under hypoxia condition assessed as growth inhibition after 24 hrs by MTT assay; format: functional, cell-based; summary of the method: as §1
CCRF S-180 [8] = assay: Antitumor activity against mouse S180 cells allografted in ddY mouse assessed as tumor growth at 25 mg/kg, po administered once every 2 days for 2 weeks relative to control; settings: CCRF S-180, po
Mus musculus [9] = assay: Toxicity in mouse S180 cells allografted in ddY mouse assessed as diarrhea at 5 to 25 mg/kg, po administered once every 2 days for 2 weeks relative to control; format: organism-based, CCRF S-180; set-up: dose 5-25 mg/kg, route oral; settings: in vivo; summary of the method: as §3
DU-145 [10] = assay: Antiproliferative activity against human DU145 cells under hypoxia condition assessed as growth inhibition at 3 to 30 uM after 24 hrs by MTT assay; format: functional, cell-based; summary of the method: as §1
DU-145 [11] = assay: Inhibition of transcription factor complex formation in hypoxia-induced human DU145 cells assessed as reduction in nuclear proteins and Sp1 oligonucleotide probe complex at 100 to 300 uM by EMSA; format: functional, cell-based
Summary of the method: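 Nuclear extracts were made from DU145 cells under normoxia or hypoxia. They were pre-incubated on ice for 20 min with compound (100 or 300 µM) in binding buffer: 10 mM Tris-HCl pH 7.5, 50 mM KCl, 5 mM MgCl2, 1 mM DTT, 1% glycerol, BSA, poly(dI-dC). Then 5'-biotinylated Sp1 oligonucleotide (4 fmol per 20 µL) was added for 15 min at room temperature. Complexes were resolved on 5% native PAGE in 0.5× TBE, blotted, and detected by streptavidin-HRP/ECL.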

Row | SMILES | growth inhibition (GI) (DU-145 [1]) | growth inhibition (GI) (DU-145 [2]) | growth inhibition (GI) (DU-145 [10]) | Activity (DU-145 [11]) | also measured
1 | CC(=O)OC/C(C)=C/CC/C(C)=C/CC/C(C)=C/CC/C(C)=C/CCc1ccoc1 | Active | Active | – | – | –
2 | C#CCOC/C(C)=C/CC/C(C)=C/CC/C(C)=C/CC/C(C)=C/CCc1ccoc1 | Active | Active | – | – | –
3 | C#CCC/C(C)=C/CC/C(C)=C/CC/C(C)=C/CC/C(C)=C/CCc1ccoc1 | Active | Active | – | – | level, % of control at 5 mg/kg (CCRF S-180 [3]): 45%; level, % of control at 10 mg/kg (CCRF S-180 [4]): 26%; growth inhibition (GI) (DU-145 [5]): Dose-dependent effect; Activity (Mus musculus [6]): Non-toxic; growth inhibition (GI) (DU-145 [7]): Dose-dependent effect; level, % of control at 25 mg/kg (CCRF S-180 [8]): 11%; Activity (Mus musculus [9]): Non-toxic
4 | CC#CCC/C(C)=C/CC/C(C)=C/CC/C(C)=C/CC/C(C)=C/CCc1ccoc1 | Active | Active | – | – | –
5 | C/C(=C\CC/C(C)=C/CCc1ccoc1)CC/C=C(\C)CC/C=C(\C)CCc1cn(CCOCCOCCOCCNC(=O)CSC[C@H](NC(=O)c2ccc(C(=O)c3ccccc3)cc2)C(=O)NCCOCCOCCOCCn2cc(CNC(=O)CCCC[C@@H]3SC[C@@H]4NC(=O)N[C@@H]43)nn2)nn1 | – | – | Active | Active | –
6 | C/C(=C\CC/C(C)=C/CCc1ccoc1)CC/C=C(\C)CC/C=C(\C)CCc1cn(CCOCCOCCNC(=O)CSC[C@H](NC(=O)c2ccc(C(=O)c3ccccc3)cc2)C(=O)NCCOCCOCCOCCn2cc(CNC(=O)CCCC[C@@H]3SC[C@@H]4NC(=O)N[C@@H]43)nn2)nn1 | – | – | Active | Active | –
7 | C/C(=C\CC/C(C)=C/CCc1ccoc1)CC/C=C(\C)CC/C=C(\C)CCc1cn(CCCCCNC(=O)CSC[C@H](NC(=O)c2ccc(C(=O)c3ccccc3)cc2)C(=O)NCCOCCOCCOCCn2cc(CNC(=O)CCCC[C@@H]3SC[C@@H]4NC(=O)N[C@@H]43)nn2)nn1 | – | – | inactive | inactive | –
8 | C/C(=C\CC/C(C)=C/CC/C(C)=C/CC/C(C)=C/CCc1ccoc1)CO | Active | Active | – | – | –
9 | C#CC/C(C)=C/CC/C(C)=C/CC/C(C)=C/CC/C(C)=C/CCc1ccoc1 | Active | Active | – | – | –
10 | C/C(=C\CC/C(C)=C/CCc1ccoc1)CC/C=C(\C)CC/C=C(\C)CCc1cn(CCCNC(=O)CSC[C@H](NC(=O)c2ccc(C(=O)c3ccccc3)cc2)C(=O)NCCOCCOCCOCCn2cc(CNC(=O)CCCC[C@@H]3SC[C@@H]4NC(=O)N[C@@H]43)nn2)nn1 | – | – | inactive | inactive | –
11 | CC(C)=CCC/C(C)=C/CC/C(C)=C/CC/C(C)=C/CCc1ccoc1 | Active | Active | – | – | –
